From PubChem BioAssay
Hits are enriched below; roughly 0.96% of the tested compounds scored in any of these assays.
LAP4 TOR yeast: modulators of TOR pathway LAP4-GFP in S. cerevisiae. S. cerevisiae LAP4-GFP multiplex, flow cytometry GFP, 3 h; median GFP as percent of DMSO wells. GFP response vs DMSO, % at 10 µM. actives 0.34% (n = 320,000);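 active = GFP response vs DMSO above a set limit, about the screen mean plus 3 SD, cut at about 150% in these data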
T cell modulator: modulates CD8 T cell binding to vesicles; 2C CD8+ T cell-vesicle binding, flow cytometry; active compounds read low; response (vesicle binding), % at 7 µM; actives 0.068% (n = 330,000);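 active = response, share of CD8 T cells binding vesicles, and their 90th percentile fluorescence all below set limits, cut at about 80% in these data, passing the limit was not always enough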;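 also: values below 100% mean blocked vesicle binding to the CD8+ T cells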
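Incubation: binding step 1.5 h, 37 °C, antibody labelling 20 min, ice; system: murine 2C transgenic CD8+ T lymphocytes; technique: cytometric PE anti-B7-1 and Alexa647 anti-CD8 signals after 1% paraformaldehyde fixation; also added: QL9-charged Drosophila Ld/ICAM-1/B7-1 vesicles; control set: naked versus QL9-loaded vesicles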
CIT2-GFP yeast: yeast TOR pathway CIT2-GFP modulation. S. cerevisiae CIT2-GFP strain, flow cytometry, 3 h; 100 means same as DMSO wells. GFP response vs DMSO, % at 10 µM. actives 0.065% (n = 320,000);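 active = GFP response relative to DMSO above a set limit, near the screen mean plus 3 SD, cut at about 150% in these data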;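 also: ratio of well median GFP fluorescence to mean of DMSO wells on the plate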
RPL19A-GFP yeast: alters RPL19A-GFP fluorescence in TOR pathway yeast screen | S. cerevisiae RPL19A-GFP strain, flow cytometry, 3 h; active compounds read low | percent response vs DMSO, % at 10 µM | AID 2025 | actives 0.3% (n = 330,000);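 active = percent response vs DMSO below 50%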;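 also: median channel GFP fluorescence of the barcoded RPL19A-GFP strain; ratio of sample median GFP to plate DMSO average so 100% = DMSO; lower means less RPL19A-GFP as with rapamycin TOR inhibition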
MEP2 TOR yeast: alters MEP2-GFP fluorescence in TOR pathway yeast screen | S. cerevisiae MEP2-GFP strain, flow cytometry GFP, 3 h; 100% = DMSO control level | GFP response vs DMSO, % at 10 µM | AID 2016 | actives 0.51% (n = 330,000);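 active = GFP response versus DMSO above a set limit, roughly screen mean plus 3 SD, cut at about 180% in these data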;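 also: median GFP fluorescence of the barcode-gated MEP2-GFP cells per well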
AGP1-GFP MLPCN: modulators of TOR pathway AGP1-GFP in S. cerevisiae | S. cerevisiae AGP1-GFP multiplex flow cytometry, 3 h; GFP as percent of DMSO wells | GFP response vs DMSO, % at 10 µM | actives 0.02% (n = 320,000) | AID 2066;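 active = GFP response relative to DMSO above a set limit, near screen average plus 3 SD, cut at about 150% in these data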;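 also: median GFP channel fluorescence of the gated AGP1 strain per well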
LAP4 cherry2: second confirmation of modulators of TOR reporter LAP4-GFP in yeast | S. cerevisiae LAP4-GFP strain, flow cytometry GFP, 3 h | shares compounds with LAP4 TOR yeast | AID 2621 | GFP response vs DMSO, % at 10 µM | actives 20% (n = 590);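 active = GFP signal as percent of the solvent control above about 150%, meaning raised reporter expression, limit read from the data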;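 also: ratio of well median GFP fluorescence to plate DMSO mean so 100% = DMSO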
MEP2 cherry2: yeast MEP2-GFP modulation, second cherry pick. shares compounds with LAP4 TOR yeast. S. cerevisiae MEP2-GFP strain, flow cytometry GFP, 3 h. GFP response vs DMSO, % at 10 µM. actives 10% (n = 590). AID 2622;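 active = GFP signal above 150% of the solvent control wells, that is a rise of more than half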;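 also: median channel GFP fluorescence of all gated yeast cells per well; ratio of median GFP to plate DMSO average so 100% = DMSO level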
RPL19A-GFP pick2: yeast RPL19A-GFP TOR reporter modulation, second cherry pick; GFP response vs DMSO, % at 10 µM; AID 2623; S. cerevisiae RPL19A-GFP strain, flow cytometry GFP, 3 h; active compounds read low; 100% means same as DMSO wells; actives 3% (n = 590); shares compounds with LAP4 TOR yeast;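 active = under 65% GFP response relative to DMSO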;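 also: median GFP channel fluorescence per well over the all cells gate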
CIT2 GFP CP2: reconfirmed modulator of CIT2-GFP TOR reporter in yeast; shares compounds with LAP4 TOR yeast; S. cerevisiae CIT2-GFP strain, flow cytometry GFP, 3 h; DMSO control wells read 100%; GFP response vs DMSO, % at 10 µM; actives 8% (n = 590); AID 2624;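 active = GFP response vs DMSO above about 150%, limit read from the data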;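 also: median green fluorescence per well over all gated yeast cells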
AGP1-GFP pick2: second confirmation of modulators of TOR reporter AGP1-GFP in yeast | AID 2643 | shares compounds with LAP4 TOR yeast | 590 tested, under 10 active | S. cerevisiae AGP1-GFP strain, flow cytometry GFP, 3 h | percent response vs DMSO, % at 10 µM;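 active = over 150 percent of DMSO response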;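 also: median GFP channel fluorescence over all cells without mother daughter split; sample median GFP divided by mean DMSO control so 100% equals DMSO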
s288c autofluor: yeast s288c autofluorescence artifact, counter-screen; shares compounds with LAP4 TOR yeast; AID 2757; fluorescence change (kMESF span) at 33 µM; S. cerevisiae s288c, 520 nm autofluorescence, flow cytometry, 3 h; active compounds read high; zero means same as solvent-only cells; 610 tested, under 10 active;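 active = fluorescence span over the dose series, or activity score, above about 33, limit read from the data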
* hit, by the source's call; i = inactive; . = no result shown; [ ] = remark or other dose.

SMILES	LAP4 TOR yeast	T cell modulator	CIT2-GFP yeast	RPL19A-GFP yeast	MEP2 TOR yeast	AGP1-GFP MLPCN	LAP4 cherry2	MEP2 cherry2	RPL19A-GFP pick2	CIT2 GFP CP2	AGP1-GFP pick2	s288c autofluor
CCNS(=O)(=O)c1ccc(CCC(=O)N2CCN(Cc3ccccc3)CC2)cc1	95	201	105	101	102	97	.	.	.	.	.	.
COc1cc(/C=C2\C(=O)ON=C2c2ccccc2)cc(OC)c1OC	143	269	76	78	90	75	195*	120	96	123	94	0
Cc1ccc(-c2nnc(SCC(=O)NCCN3C(=O)CSC3=O)n2C)cc1	97	438	97	97	98	93	.	.	.	.	.	.
CCOc1ccc(-c2nc(CS(=O)(=O)CC(=O)NCc3ccc(F)cc3)c(C)o2)cc1	181*	743	138	86	177*	138	102	101	97	102	101	.
COc1cccc(-c2ncc3ccccc3c2COC(=O)c2ccc(Br)cc2)c1	112	584	84	93	85	95	.	.	.	.	.	.
CCNC(=O)C1CN(S(=O)(=O)c2ccccc2)CCN1S(=O)(=O)c1ccccc1 (configuration not stated)	96	505	105	101	103	106	.	.	.	.	.	.
O=C(Nc1ccccc1)C(Cl)C(=O)c1ccccc1 (configuration not stated)	130	188	93	101	97	86	120	114	105	125	107	.
FC(F)(F)c1cc(NC2CCCCC2)ccn1	91	300	104	104	102	100	.	.	.	.	.	.
CS(=O)(=O)N1N=C(c2ccccc2)CC1c1ccc2c(c1)OCO2 (configuration not stated)	243*	i	243*	126	305*	125	.	.	.	.	.	83*
CNC(CC(=O)c1ccc([N+](=O)[O-])cc1)C(Cl)(Cl)Cl (configuration not stated)	195*	708	81	80	82	86	180*	188*	89	144	82	2
Cc1cccc(CC(=O)Nc2sc(C(C)C)cc2C(=O)N2CCOCC2)c1	91	255	100	107	97	97	.	.	.	.	.	.
CC(=O)N(\C=C/C=C/C=C1\Sc2ccccc2C1=O)c1ccccc1	167*	277	200*	113	283*	105	.	.	.	.	.	10
O=C(NCCc1ccccc1)/C(=C\c1cccc([N+](=O)[O-])c1)NC(=O)c1ccco1	95	730	99	104	112	102	.	.	.	.	.	.
CCOc1cc(/C=C2\C(=O)ON=C2c2ccccc2)ccc1OC	118	664	101	101	93	78	.	.	.	.	.	.
CC(C)Oc1ccc(C(=O)/C=C2/C(=O)Nc3ccccc32)cc1	161*	178	87	89	90	102	.	.	.	.	.	0.61
N#C/C(N=Nc1ccccc1O)=N\Nc1ccccc1O	183*	446	77	97	92	74	138	110	100	110	90	.
C=CCN1CCN(C(=O)c2ccc3c(c2)OCO3)CC1	96	234	157*	100	108	109	104	103	97	100	103	.
CSc1nc(-c2ccco2)nn1C(=O)c1ccccc1	127	147	92	102	100	98	.	.	.	.	.	.
CC(C)C(C)NC(=O)COC(=O)C1CCN(S(=O)(=O)c2ccc3c(c2)OCCO3)CC1 (configuration not stated)	104	259	99	97	103	108	.	.	.	.	.	.
CCN1CCN(C(=O)c2ccc(C)c(S(=O)(=O)Nc3cccc(C)c3)c2)CC1	103	183	166*	99	114	111	100	105	99	104	104	.
COc1cccc2c(=O)c(C(=O)NCc3cccs3)c[nH]c12	101	138	88	93	98	97	101	103	100	98	103	0.5
O=C(NNC(=S)NCc1ccccc1)c1ccc(Br)cc1	109	310	110	103	122	107	.	.	.	.	.	.
O=C(NOC(=O)c1ccccc1)c1ccccc1	164*	259	79	93	102	65	.	.	.	.	.	2.3
CCOC(=O)/C(=C\c1cn(C)c2ccccc12)[N+](=O)[O-]	207*	175	57	80	98	59	.	.	.	.	.	2.2
Cc1ccc2c(c1)N(CCCC(=O)Nc1cccc(C(F)(F)F)c1)C(=O)CO2	86	322	98	60	111	15	102	110	99	100	98	.
SMILES	LAP4 TOR yeast	T cell modulator	CIT2-GFP yeast	RPL19A-GFP yeast	MEP2 TOR yeast	AGP1-GFP MLPCN	LAP4 cherry2	MEP2 cherry2	RPL19A-GFP pick2	CIT2 GFP CP2	AGP1-GFP pick2	s288c autofluor
CC(=O)NC(c1ccccc1)c1cc(Cl)c2cccnc2c1O (configuration not stated)	82	724	94	100	100	94	.	.	.	.	.	.
COC(=O)c1sc(S(=O)(=O)N2CCN(c3ccccc3F)CC2)c(C(=O)OC)c1C	101	555	108	100	101	105	.	.	.	.	.	.
COc1ccccc1CCC(=O)Nc1ccc(S(=O)(=O)Nc2nccs2)cc1	100	316	95	95	95	106	.	.	.	.	.	.
Cc1ccnc(N2C(=O)c3cccc4c([N+](=O)[O-])ccc(c34)C2=O)c1	232*	404	181*	111	312*	75	.	.	.	.	.	6.2
O=C(NCc1ccco1)C(=O)NCC1OCCN1C(=O)c1ccc(Cl)cc1 (configuration not stated)	97	532	98	57	165	95	102	105	100	101	99	.
CC(=O)c1sc(NC(=O)CN2C(=O)C3CC=CCC3C2=O)nc1-c1ccccc1 (configuration not stated)	99	285	100	100	98	110	.	.	.	.	.	.
